# Test results: ChEMBL document CHEMBL4354845, “Discovery and Structure-Activity Relationships of Nociceptin Receptor Partial Agonists That Afford Symptom Ablation in Parkinson's Disease Models” (J Med Chem, 2020)
# Calls of active or inactive are those of the source. The rule behind the calls is not given here.
# Tests used:
# [1] = Apparent permeability across apical to basolateral side in dog MDCK-MDR1 cells by HPLC-MS/MS analysis; format: ADME, cell-based, Canis lupus familiaris
# How it was run: (§1)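 MDR1-MDCK monolayers, bidirectional permeability (A→B and B→A), compound quantified by HPLC/MS/MS and expressed as Papp (10^-6 cm/s). Efflux ratio B–A/A–B. High BBB permeability taken as Papp A–B >3.0 with efflux ratio <3; efflux ratio >3 counted as high efflux.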
# [2] = Tmax in Sprague-Dawley rat brain at 3 mg/kg, sc measured upto 8 hrs by LC-MS/MS analysis; format: ADME, organism-based
# How it was run: (§2)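 Male Sprague-Dawley rats (250–300 g) given a single s.c. dose of 3 mg/kg (2 mL/kg) as a 1.5 mg/ml solution in 5% dimethylacetamide/95% of 30% SBECD. Plasma (K2-EDTA) and brain collected at 0.5, 1, 2, 4 and 8 h. Brain homogenised 1:4 w/v in water. Terfenadine internal standard, positive-ion ESI LC-MS/MS. Noncompartmental analysis, linear trapezoidal AUC to 8 h. Brain values are total.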
# [3] = AUClast in Sprague-Dawley rat brain at 3 mg/kg, sc measured upto 8 hrs by LC-MS/MS analysis; format: ADME, organism-based; design: time < 8 hr, dose 3 mg/kg, route subcutaneous; how it was run: as §2
# Rattus norvegicus [4] = assay: Anti-parkinson's disease activity in 6-OHDA-induced hemi-lesioned Sprague-Dawley rat model of Parkinson's disease assessed as reduction in immobility time at 0.01 to 1 mg/kg, ip administered for 3 days and measured after 20 mins of compound administration by bar test; format: functional, organism-based
# How it was run: (§3)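 Rats received unilateral 6-OHDA (8 µg freebase) into the medial forebrain bundle and were enrolled if they made >7 ipsilateral turns/min after D-amphetamine 5 mg/kg i.p. They were trained to reproducible performance, then given acute i.p. doses or vehicle (saline + 5% Tween 80, 1% DMSO) with 3-day washouts. Contralateral paw scored at 20 and 90 min in bar and drag tests. Rotarod started at 5 rpm, rising 5 rpm/180 s, expressed as % of control. Analysis by two-way ANOVA with Bonferroni.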
# [5] = Apparent permeability across basolateral to apical side in human Caco2 cells by HPLC-MS/MS analysis; format: ADME, cell-based; settings: Caco-2
# How it was run: (§4)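 Caco-2 monolayers, two-way permeability (apical→basolateral and basolateral→apical), compound monitored by HPLC/MS/MS and reported as Papp (10^-6 cm/s). Papp >1.0x10^-6 cm/s with efflux ratio <3 classed as high permeability/no efflux.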
# Rattus norvegicus [6] = assay: Anti-parkinson's disease activity in 6-OHDA-induced hemi-lesioned Sprague-Dawley rat model of Parkinson's disease assessed as increase in stepping activity at 0.01 to 1 mg/kg, ip administered for 3 days and measured after 90 mins of compound administration by drag test; format: functional, organism-based; how it was run: as §3
# [7] = Cmax in Sprague-Dawley rat brain at 3 mg/kg, sc measured upto 8 hrs by LC-MS/MS analysis; format: ADME, organism-based; design: dose 3 mg/kg, route subcutaneous; how it was run: as §2
# [8] = AUClast in Sprague-Dawley rat plasma at 3 mg/kg, sc measured upto 8 hrs by LC-MS/MS analysis; format: ADME, organism-based; design: dose 3 mg/kg, time < 8 hr, route subcutaneous; how it was run: as §2
# Rattus norvegicus [9] = assay: Anti-parkinson's disease activity in Sprague-Dawley rat model of L-DOPA-induced dyskinesia at 0.01 to 1 mg/kg, ip administered for 3 days; format: functional, organism-based
# [10] = Apparent permeability across apical to basolateral side in human Caco2 cells by HPLC-MS/MS analysis; format: ADME, cell-based; settings: Caco-2; how it was run: as §4
# [11] = Tmax in Sprague-Dawley rat plasma at 3 mg/kg, sc measured upto 8 hrs by LC-MS/MS analysis; format: ADME, organism-based; how it was run: as §2
# [12] = Half life in Sprague-Dawley rat plasma at 3 mg/kg, sc measured upto 8 hrs by LC-MS/MS analysis; format: ADME, organism-based; how it was run: as §2
# [13] = Half life in Sprague-Dawley rat brain at 3 mg/kg, sc measured upto 8 hrs by LC-MS/MS analysis; format: ADME, organism-based; how it was run: as §2
# Rattus norvegicus [14] = assay: Anti-parkinson's disease activity in 6-OHDA-induced hemi-lesioned Sprague-Dawley rat model of Parkinson's disease assessed as increase in time spent on rotarod at 0.01 to 1 mg/kg, ip administered for 3 days and measured after 20 mins of compound administration by rotarod test; format: functional, organism-based; how it was run: as §3
# [15] = Stability in mouse liver microsomes assessed as half life at 1 uM incubated for 60 mins by LC-MS/MS analysis; format: ADME, Microsome
# How it was run: (§5)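 Compound at 1 µM incubated at 37°C with liver microsomes in 100 mM potassium phosphate pH 7.4 and 5 mM MgCl2. Reaction started with 1 mM NADPH, sampled at 30, 45 and 60 min and quenched with acetonitrile/0.1% formic acid. Parent loss measured by LC-MS against t=0 with propranolol internal standard. Half-life from single-phase exponential fit, in duplicate.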
# [16] = Apparent permeability across basolateral to apical side in dog MDCK-MDR1 cells by HPLC-MS/MS analysis; format: ADME, cell-based, Canis lupus familiaris; how it was run: as §1
# [17] = Cmax in Sprague-Dawley rat plasma at 3 mg/kg, sc measured upto 8 hrs by LC-MS/MS analysis; format: ADME, organism-based; design: dose 3 mg/kg, route subcutaneous; how it was run: as §2
# Rattus norvegicus [18] = assay: Anti-parkinson's disease activity in Sprague-Dawley rat model of L-DOPA-induced dyskinesia at 0.1 to 3 mg/kg, ip administered for 3 days; format: functional, organism-based
# [19] = Stability in human liver microsomes assessed as half life at 1 uM incubated for 60 mins by LC-MS/MS analysis; format: ADME, Microsome; how it was run: as §5
# Rattus norvegicus [20] = assay: Anti-parkinson's disease activity in 6-OHDA-induced hemi-lesioned Sprague-Dawley rat model of Parkinson's disease assessed as increase in time spent on rotarod at 0.1 to 3 mg/kg, ip administered for 3 days and measured after 20 mins of compound administration by rotarod test; format: functional; how it was run: as §3
# [21] = Stability in rat liver microsomes assessed as half life at 1 uM incubated for 60 mins by LC-MS/MS analysis; format: ADME, Microsome; how it was run: as §5
# Rattus norvegicus [22] = assay: Anti-parkinson's disease activity in 6-OHDA-induced hemi-lesioned Sprague-Dawley rat model of Parkinson's disease assessed as increase in stepping activity at 0.1 to 3 mg/kg, ip administered for 3 days and measured after 90 mins of compound administration by drag test; format: functional, organism-based; how it was run: as §3
# Rattus norvegicus [23] = assay: Anti-parkinson's disease activity in 6-OHDA-induced hemi-lesioned Sprague-Dawley rat model of Parkinson's disease assessed as reduction in immobility time at 0.1 to 3 mg/kg, ip administered for 3 days and measured after 20 mins of compound administration by bar test; format: functional; design: scale not given: the % may be the effect or the level left; how it was run: as §3
SMILES,Papp A→B [1] [×10⁻⁶ cm/s],Tmax [2] [h],AUC(0-t) at 8 h [3] [µM·h],Activity (Rattus norvegicus [4]),Papp B→A [5] [×10⁻⁶ cm/s],Activity (Rattus norvegicus [6]),Cmax [7] [nM],AUC(0-t) at 8 h [8] [µM·h],Activity (Rattus norvegicus [9]),Papp A→B [10] [×10⁻⁶ cm/s],Tmax [11] [h],half-life [12] [h],half-life [13] [h],Activity (Rattus norvegicus [14]),half-life at 1 µM [15] [h],Papp B→A [16] [×10⁻⁶ cm/s],Cmax [17] [nM],Activity (Rattus norvegicus [18]),half-life at 1 µM [19] [h],half-life at 1 µM [21] [h],also measured
CC(C)[C@H]1CC[C@@H](N2CCC(N3CCc4ccccc43)CC2)CC1,26.8,0.5,6.7,Active,25,Active,3070,1.25,inactive,30,0.5,2.13,2.71,Active,0.0467,33.8,456,inactive,–,–,–
CC(C)[C@H]1CC[C@@H](N2CCC(n3ccc4ccccc43)CC2)CC1,28.8,0.5,10.1,–,19.1,–,4170,1.96,inactive,24,1,2.19,2.43,–,–,15.2,626,inactive,0.0883,0.0967,Activity (Rattus norvegicus [20]): 20%; Activity (Rattus norvegicus [22]): Active; Activity (Rattus norvegicus [23]): 25%
CC(C)[C@H]1CC[C@@H](N2CCC(n3cc(CCN)c4ccccc43)CC2)CC1.Cl.Cl,0.6,–,–,–,6.49,–,–,–,–,4.36,–,–,–,–,> 1,22.1,–,–,–,–,–
CC(C)[C@H]1CC[C@@H](N2CCC(n3cc(CN)c4ccccc43)CC2)CC1,0.34,4,6.13,Active,4.92,Active,956,1,inactive,4.64,0.5,2.61,10.8,Active,–,14.4,529,inactive,> 1,> 1,–
